DNA FID counter = counter-screen for HCV NS3 helicase inhibitors: DNA intercalator displacement. DNA fluorescent intercalator displacement, fluorescence. inhibition, % at 7.9 µM. actives 0.17% (n = 290,000). AID 1845; in the data active = inhibition above about 37%;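 note: 0% = vehicle and 100% = reference compound; higher means more ethidium bromide displaced from hairpin DNA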
TRPC4 agonist = TRPC4 (mouse) channel activation. Q9QUQ5. HEK293 TRPC4beta/mu-opioid, Fluo4 calcium fluorescence; active compounds read high. B-score at 10 µM. actives 0.49% (n = 310,000). AID 2237;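 active = B-score above 5 SD of library B-scores, and initial fluorescence ratio not above library mean plus 5 SD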;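 note: positive B-score marks a calcium rise read as TRPC4 activation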
Target sequence (Q9QUQ5 whole entry, looked up): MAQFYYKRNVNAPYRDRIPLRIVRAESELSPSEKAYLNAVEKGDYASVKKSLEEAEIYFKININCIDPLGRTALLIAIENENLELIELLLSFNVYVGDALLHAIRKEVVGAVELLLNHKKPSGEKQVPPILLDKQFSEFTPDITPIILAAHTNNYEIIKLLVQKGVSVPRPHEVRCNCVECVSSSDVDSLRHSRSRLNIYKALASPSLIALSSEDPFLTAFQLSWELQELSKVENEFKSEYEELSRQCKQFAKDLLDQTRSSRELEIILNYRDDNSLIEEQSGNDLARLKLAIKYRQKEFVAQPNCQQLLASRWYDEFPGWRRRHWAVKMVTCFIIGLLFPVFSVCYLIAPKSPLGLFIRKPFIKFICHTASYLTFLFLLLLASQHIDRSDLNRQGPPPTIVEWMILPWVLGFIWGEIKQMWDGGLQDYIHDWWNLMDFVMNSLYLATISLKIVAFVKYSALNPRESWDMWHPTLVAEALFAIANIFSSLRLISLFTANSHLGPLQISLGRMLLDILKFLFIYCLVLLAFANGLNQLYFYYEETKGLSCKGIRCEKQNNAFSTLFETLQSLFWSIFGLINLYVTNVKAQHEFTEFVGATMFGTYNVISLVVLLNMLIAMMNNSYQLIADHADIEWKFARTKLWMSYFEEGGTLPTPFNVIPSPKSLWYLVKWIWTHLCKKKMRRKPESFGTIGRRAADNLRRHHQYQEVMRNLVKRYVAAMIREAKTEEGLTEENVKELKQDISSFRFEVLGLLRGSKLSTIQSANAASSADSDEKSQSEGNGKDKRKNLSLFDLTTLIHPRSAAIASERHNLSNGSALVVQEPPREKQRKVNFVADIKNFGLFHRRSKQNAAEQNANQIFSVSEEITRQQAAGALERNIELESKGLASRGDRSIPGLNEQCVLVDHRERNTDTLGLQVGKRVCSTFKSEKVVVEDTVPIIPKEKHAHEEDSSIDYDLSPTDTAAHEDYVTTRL
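Assay system: HEK293 stable line with TRPC4beta plus mu-opioid receptor. Times: dye 45 min RT, read 110 s. Measured by: kinetic Fluo4 calcium fluorescence. Measure: B score of integrated ratio. Controls: assay buffer as low control, maximal DAMGO as high control.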
TRPC6 inhibitor = mouse TRPC6 channel inhibition; Q61143; HEK293-TRPC6, membrane potential dye, ACh-evoked depolarization; active compounds read low; B-score at 10 µM; actives 1.1% (n = 310,000);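 active = B-score under library mean minus 3 SD, initial fluorescence not abnormally high, positive integrated signal ratio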;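 note: B-score derived from integrated fluorescence ratio over the kinetic read; more negative B-score means stronger inhibition of depolarization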
TRPC4 PAM = allosterically enhances the mouse TRPC4 cation channel; Q9QUQ5; HEK293 TRPC4beta/mu-opioid, DAMGO EC20, Fluo-4 Ca2+ flux; active compounds read high; B-score at 10 µM; actives 0.42% (n = 310,000);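 active = B-score of calcium response area above 5 SD of library B-scores, with initial fluorescence ratio within 5 SD of library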;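 note: B-score of integrated fluorescence ratio over time as area under calcium response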
TRPC4 block = TRPC4 (mouse) channel inhibition | Q9QUQ5 | HEK293 TRPC4beta/mu-opioid, DAMGO-evoked Fluo4 calcium flux; active compounds read low | B-score at 10 µM | actives 0.39% (n = 300,000);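 active = B-score over 3 SD under the library average, no early fluorescence shift, positive overall ratio signal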
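System: stable TRPC4beta/mu-opioid receptor HEK293 cells; Dosing: single-point compound dosing; Measured by: Fluo4 Ca2+ flux fluorescence; Read-out basis: per-well B score of integrated baseline-normalized Fluo4 ratio.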
TRPC6 act = activates the mouse TRPC6 cation channel; actives 0.13% (n = 310,000); HEK293-TRPC6 membrane potential dye fluorescence; active compounds read high; B-score at 10 µM; Q61143;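 active = B-score of the integrated fluorescence ratio above library mean plus 3 SD, and starting fluorescence ratio within library mean plus 5 SD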;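 note: higher score means more depolarization so channel activation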
HEK293 TRPC6 ctr = parental HEK293 nonspecific activity of TRPC6 modulators. membrane potential dye fluorescence. membrane potential signal change, % at 10 µM. shares compounds with TRPC6 inhibitor. actives 51% (n = 2,400);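 active = membrane potential signal moves up or down beyond 5 SD from buffer-only wells, on both duplicate plates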
HEK293 MPD ctr 2 = second check of TRPC6 modulator effects in parental HEK293 cells | shares compounds with TRPC6 inhibitor | membrane potential dye fluorescence; after compound, maximal acetylcholine stimulation | inhibition, % at 10 µM | actives 14% (n = 2,400);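 active = membrane potential signal drops by more than 5 SD from the mean control signal, in both duplicate plates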;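 note: plate controls were acetylcholine ECmax control wells for no effect and buffer only wells for full effect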
TRPC4 ctr mod = selectivity of TRPC6 modulators against mouse TRPC4 | HEK293 TRPC4/mu-opioid, membrane potential fluorescence | shares compounds with TRPC6 inhibitor | percent change from control (negative = decrease, positive = increase), % at 10 µM | actives 69% (n = 2,400);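 active = membrane potential signal moved up or down beyond 5 SD of buffer control wells, in both duplicate plates, actives on both sides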;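 note: plate controls were assay buffer wells for no effect and DAMGO maximal-effect wells for full effect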
TRPC4/MOR inh 2 = second check of whether TRPC6 modulators also affect mouse TRPC4; shares compounds with TRPC6 inhibitor; HEK293 TRPC4/mu-opioid, membrane potential dye fluorescence; stimulated with maximal-effect DAMGO; inhibition, % at 10 µM; actives 55% (n = 2,400); AID 488928;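 active = drop in membrane potential signal beyond 5 SD of the control wells in both duplicate plates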;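 note: TRPC4 counter screen for TRPC6 hits run under conditions tuned for TRPC6 not TRPC4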
TRPC6 inh conf = mouse TRPC6 inhibitor confirmation; shares compounds with TRPC6 inhibitor; HEK293-TRPC6, membrane potential dye, ACh-evoked depolarization; inhibition, % at 10 µM; actives 43% (n = 3,300); AID 488960;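 active = fluorescence ratio falls more than 5 SD below the full-stimulation control mean, in both duplicate runs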;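 note: integrated fluorescence ratio of peak minus minimum over baseline after agonist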
TRPC6 act conf = mouse TRPC6 activator confirmation. shares compounds with TRPC6 inhibitor. HEK293-TRPC6 membrane potential dye fluorescence, FDSS. activation, % at 10 µM. actives 11% (n = 2,800). AID 488961;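 active = ratio signal rise beyond 5 SD above unstimulated control wells' mean, seen in both duplicate runs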;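 note: plate controls were buffer EC0 wells for no effect and acetylcholine ECmax response for full effect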
The depositor's hits bear a star. Only some compounds are listed: those with a hit (about 2.3% of all), similar ones and a draw of the others.

`CN(C)CCCn1c(=S)[nH]c2ccccc2c1=O` gave DNA FID counter 0.5, TRPC4 agonist inactive, TRPC6 inhibitor inactive, TRPC4 PAM inactive, TRPC4 block inactive and TRPC6 act inactive.
O=C(c1ccccc1Cl)N1CCN(Cc2ccc3c(c2)OCO3)CC1 was read as DNA FID counter -24.1, TRPC4 agonist inactive, TRPC6 inhibitor inactive, TRPC4 PAM inactive, TRPC4 block inactive, TRPC6 act 12.7*, HEK293 TRPC6 ctr inactive, HEK293 MPD ctr 2 inactive, TRPC4 ctr mod inactive, TRPC4/MOR inh 2 inactive, TRPC6 inh conf inactive and TRPC6 act conf 32.5%*.
Screening N/C(=N\OC(=O)c1ccco1)c1cccc([N+](=O)[O-])c1 returned DNA FID counter 0.6, TRPC4 agonist inactive, TRPC6 inhibitor -5.27*, TRPC4 PAM inactive, TRPC4 block inactive, TRPC6 act inactive, HEK293 TRPC6 ctr inactive, HEK293 MPD ctr 2 inactive, TRPC4 ctr mod inactive, TRPC4/MOR inh 2 inactive, TRPC6 inh conf inactive and TRPC6 act conf inactive.
For COc1ccc(OC)c(/C=C2\SC(=S)N(C(C(=O)O)c3ccccc3)C2=O)c1 (configuration not stated) the results were DNA FID counter -13.4, TRPC4 agonist inactive, TRPC6 inhibitor inactive, TRPC4 PAM inactive, TRPC4 block inactive, TRPC6 act 17.9*, HEK293 TRPC6 ctr 411.5%*, HEK293 MPD ctr 2 inactive, TRPC4 ctr mod 83.0%*, TRPC4/MOR inh 2 inactive, TRPC6 inh conf inactive and TRPC6 act conf 175.0%*.
Screening O=[N+]([O-])c1ccc(S(=O)(=O)N2CCN(C3CCN(Cc4ccccc4)CC3)CC2)cc1 returned DNA FID counter 14.8, TRPC4 agonist inactive, TRPC6 inhibitor -5.87*, TRPC4 PAM inactive, TRPC4 block inactive, TRPC6 act inactive, HEK293 TRPC6 ctr inactive, HEK293 MPD ctr 2 inactive, TRPC4 ctr mod inactive, TRPC4/MOR inh 2 37.5%*, TRPC6 inh conf inactive and TRPC6 act conf inactive.
For S=C(NCCN(C1CCCCC1)C1CCCC1)Nc1cccc(Cl)c1 the results were DNA FID counter 15.3, TRPC4 agonist inactive, TRPC6 inhibitor -6.09*, TRPC4 PAM inactive, TRPC4 block inactive, TRPC6 act inactive, HEK293 TRPC6 ctr 95.0%*, HEK293 MPD ctr 2 inactive, TRPC4 ctr mod 18.5%*, TRPC4/MOR inh 2 70.0%* and TRPC6 inh conf 56.5%*.
Cc1cc(C)nc(/N=C(\N)Nc2ccc(F)c([N+](=O)[O-])c2)n1 was read as DNA FID counter -6.1, TRPC4 agonist inactive, TRPC6 inhibitor -6.43*, TRPC4 PAM inactive, TRPC4 block inactive, TRPC6 act inactive, HEK293 TRPC6 ctr -185.0%*, HEK293 MPD ctr 2 inactive, TRPC4 ctr mod -25.0%*, TRPC4/MOR inh 2 31.5%*, TRPC6 inh conf inactive and TRPC6 act conf inactive.
For CC1CCc2c(sc(NC(=O)CCC(=O)O)c2C(=O)NC2CC2)C1 (configuration not stated) the results were DNA FID counter -36.8, TRPC4 agonist inactive, TRPC6 inhibitor inactive, TRPC4 PAM inactive, TRPC4 block inactive and TRPC6 act inactive.
`CC(C)c1ccc(OC(=O)c2ccc3c(=O)n4c(nc3c2)CCC4)cc1` gave TRPC4 agonist inactive, TRPC6 inhibitor inactive, TRPC4 PAM inactive, TRPC4 block inactive and TRPC6 act inactive.
`COC(=O)N1CCN(c2ccc(Cl)c(Cl)c2)CC1` gave DNA FID counter -9.9, TRPC4 agonist inactive, TRPC6 inhibitor -6.28*, TRPC4 PAM inactive, TRPC4 block inactive, TRPC6 act inactive, HEK293 TRPC6 ctr inactive, HEK293 MPD ctr 2 inactive, TRPC4 ctr mod 8.0%*, TRPC4/MOR inh 2 37.0%*, TRPC6 inh conf inactive and TRPC6 act conf inactive.
`CC1(c2cc([N+](=O)[O-])cc([N+](=O)[O-])c2)CC(C)(C)N(C(=O)c2ccccc2)c2ccccc21` (configuration not stated) gave DNA FID counter -2.5, TRPC4 agonist inactive, TRPC6 inhibitor inactive, TRPC4 PAM inactive, TRPC4 block inactive and TRPC6 act inactive.
Cn1c(SCC(=O)NC2(C#N)CCCCC2)nnc1-c1cccnc1 was read as DNA FID counter -9.3, TRPC4 agonist inactive, TRPC6 inhibitor inactive, TRPC4 PAM inactive, TRPC4 block inactive and TRPC6 act inactive.
Screening CC(C)CC(=O)Nc1ccc(S(=O)(=O)Nc2nccs2)cc1 returned DNA FID counter -6.3, TRPC4 agonist inactive, TRPC6 inhibitor inactive, TRPC4 PAM inactive, TRPC4 block inactive and TRPC6 act inactive.
